Measured values: ChEMBL document CHEMBL1141571, “Design, synthesis, and trypanocidal activity of new aminoadamantane derivatives” (J Med Chem, 2008)
Counter-ions that a name gives are not always drawn.

System: Trypanosoma brucei
Assay: Antitrypanosomal activity against Trypanosoma brucei
Assay type: functional, organism-based
In short: (§1)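 In vitro assay against bloodstream-form T. brucei grown at pH 7.4. Concentrations inhibiting growth by 50% (IC50) and 90% (IC90) were calculated. Values are the mean of triplicate experiments ± SEM.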

Row | IC50 | SMILES
1 | 520 nM | NC12CC3CC(C1)CC(C1CCCCC1)(C3)C2
2 | 330 nM | NC1CCC(C23CC4CC(CC(C4)C2)C3)CC1 (configuration not stated)
3 | 620 nM | NCCC12CC3CC(C1)CC(c1ccccc1)(C3)C2

System: Trypanosoma brucei
Assay: Antitrypanosomal activity against Trypanosoma brucei 427 at pH 7.4
Assay type: functional, organism-based
In short: as §1

Row | IC50 | IC90 | SMILES
4 | 2070 nM | 2650 nM | NC1C2CC3CC(C2)CC1(Cc1ccccc1)C3 (configuration not stated)
5 | > 132000 nM | > 132000 nM | NC12CC3CC(CC(C3)C1)C2 [AMANTADINE HYDROCHLORIDE]
6 | 90 nM | 110 nM | CCCCCCCCCCC12CC3CC(CC(C3)/C1=N\NC(=N)N)C2
7 | 410 nM | 470 nM | N=C(N)N/N=C1\C2CC3CC(C2)CC1(Cc1ccccc1)C3
8 | 1320 nM | 1730 nM | CCCCCCC12CC3CC(CC(C3)C1N)C2 (configuration not stated)
9 | 480 nM | 670 nM | CCCCCCCCCCC12CC3CC(CC(C3)C1N)C2 (configuration not stated)
10 | 590 nM | 1060 nM | CCCCCCCCCCCCC12CC3CC(CC(C3)C1NCC)C2 (configuration not stated)
11 | 2120 nM | 2810 nM | N=C(N)N/N=C1\C2CC3CC(C2)CC1(c1ccccc1)C3
12 | > 2000 nM |  | CCCCCCC12CC3CC(CC(C3)C1NCC)C2 (configuration not stated)
13 | > 6000 nM |  | CCCCCCC12CC3CC(CC(C3)/C1=N\NC(=N)N)C2
14 | 2810 nM | 5640 nM | CCCCCCC12CC3CC(CC(C3)/C1=N\NC(N)=S)C2
15 | 1090 nM | 1650 nM | CCCCCCCCCCC12CC3CC(CC(C3)C1NCC)C2 (configuration not stated)
16 | 800 nM | 1060 nM | CCCCCCCCC12CC3CC(CC(C3)C1N)C2 (configuration not stated)
17 | 920 nM | 1980 nM | CCCCCCCCCCCCCCC12CC3CC(CC(C3)C1N)C2 (configuration not stated)
18 | 420 nM | 540 nM | CCCCCCCCCCCCCCC12CC3CC(CC(C3)/C1=N\NC(N)=S)C2
19 | > 6000 nM |  | CCCCCCCCC12CC3CC(CC(C3)/C1=N\NC(=N)N)C2
20 | 840 nM | 1300 nM | CCCCCCCCCCCCCCC12CC3CC(CC(C3)/C1=N\NC(=N)N)C2
21 | 470 nM | 670 nM | CCCCCCCCCCCCC12CC3CC(CC(C3)C1N)C2 (configuration not stated)

Row | SMILES | IC50 | IC90
22 | CC(N)C12CC3CC(CC(C3)C1)C2 (configuration not stated) [RIMANTADINE HYDROCHLORIDE] |  | 14000 nM
